Measured values from ChEMBL document CHEMBL1147036, “An NQO1- and PARP-1-mediated cell death pathway induced in non-small-cell lung cancer cells by beta-lapachone” (2007).
The source made the active and inactive calls. The calls are words filed in the database; no cut-off is given here.

Experiments:
A549 [1] = assay: Reversal of cell death in human A549 cells at 10 uM in presence of 3-aminobenzamide after 2 hrs; type: functional, cell-based
A549 [2] = assay: Reversal of PARP1 hyperactivation in NQO1 expressing human A549 cells assessed as PAR formation in presence of 3-aminobenzamide; type: functional, cell-based
Procedure, shortened: (§1)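 Cells pretreated 2 h with or without 25 mM 3-aminobenzamide, then exposed to drug with or without 3-AB for 20 min; PAR formation read by Western blot.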

A549 [3] = assay: Reversal of induction of NAD+ depletion in NQO1 expressing human A549 cells at 10 uM in presence of 40 uM dicoumarol by luciferase based bioluminescence assay; type: functional, cell-based
Procedure, shortened: (§2)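 10 μM drug ± 40 μM DIC; intracellular NAD+ measured at set times and expressed as % treated/control. Means ± SE of at least three independent experiments, each in duplicate.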

[4] = Cytotoxicity against NQO1 expressing human H596 cells after 2 hrs; type: functional; conditions: NCI-H596, 2 h, read-out: LD50 (the source's name)
Procedure, shortened: (§3)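 Long-term relative survival assay: cells exposed to drug for 2 h (A549 with or without 50 μM dicoumarol), drug removed, then grown 7 days post-treatment in DMEM with 10% FBS at 37°C, 5% CO2. Survival read from DNA content and confirmed by colony-forming ability. LD50 from dose-response; means ± SE, at least three experiments in triplicate. H596 line stably expressing NQO1 via retroviral vector, puromycin-selected.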

NCI-H596 [5] = assay: Induction of ATP depletion in NQO1 expressing human H596 cells at 10 uM by luciferase based bioluminescence assay; type: functional, cell-based
Procedure, shortened: (§4)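 Cells exposed to 10 μM drug, harvested at set times; ATP measured in whole-cell extracts by luciferase bioluminescence. DIC coadded with drug in NQO1 inhibition arms. Means ± SE, three or more experiments in triplicate.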

NCI-H596 [6] = assay: Induction of NAD+ depletion in NQO1 expressing human H596 cells at 10 uM by luciferase based bioluminescence assay; type: functional, cell-based; procedure, shortened: as §2
NCI-H596 [7] = assay: Induction of PARP1 hyperactivation in NQO1 deficient human H596 cells assessed as PAR accumulation at 10 uM for 10 mins by Western blot; type: functional, cell-based
NCI-H596 [8] = assay: Induction of PARP1 hyperactivation in NQO1 expressing human H596 cells assessed as PAR accumulation at 10 uM for 10 mins by Western blot; type: functional, cell-based
NCI-H596 [9] = assay: Reversal of induction of ATP depletion in NQO1 expressing human H596 cells at 10 uM in presence of 40 uM dicoumarol by luciferase based bioluminescence assay; type: functional, cell-based; procedure, shortened: as §4
NCI-H596 [10] = assay: Reversal of induction of PARP1 hyperactivation in NQO1 expressing human H596 cells assessed as PAR accumulation at 10 uM for 10 mins by Western blot; type: functional, cell-based
A549 [11] = assay: Cytotoxicity against NQO1 expressing human A549 cells after 2 hrs; type: functional; conditions: A549, 2 h, read-out: LD50 (the source's name); procedure, shortened: as §3
A549 [12] = assay: Induction of PARP1 hyperactivation in NQO1 expressing human A549 cells assessed as PAR accumulation at 10 uM for 10 mins by Western blot; type: functional, cell-based
A549 [13] = assay: Induction of DNA damage in NQO1 expressing human A549 cells at 10 uM in presence of dicoumarol after 2 hrs by alkaline comet tail assay; type: functional, cell-based
Procedure, shortened: (§5)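 Cells exposed 10 μM drug for 2 h, ± 50 μM DIC; 2 mM H2O2 for 2 h as positive control. Alkaline comet assay, SYBR Green staining, fluorescence microscopy; tail lengths quantified in arbitrary units. Means ± SE from three experiments.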

NCI-H596 [14] = assay: Induction of DNA damage in NQO1 expressing human H596 cells at 10 uM in presence of dicoumarol after 2 hrs by alkaline comet tail assay; type: functional, cell-based; procedure, shortened: as §5
A549 [15] = assay: Reversal of cell death in NQO1 expressing human A549 cells at 6 uM in presence of 1,2-bis(2-aminophenoxy)ethane-N,N,N',N'-tetraacetic acid acetoxymethyl ester; type: functional, cell-based
A549 [16] = assay: Induction of NAD+ depletion in NQO1 expressing human A549 cells at 6 uM after 1 hr by luciferase based bioluminescence assay; type: functional
Procedure, shortened: (§6)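 A549 cells pretreated with 5 μM BAPTA-AM or mock, then given 6 μM drug for 1 h; percent NAD+ loss measured as surrogate of PARP-1 hyperactivation, expressed as % of control.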

A549 [17] = assay: Reversal of PARP1 hyperactivation in NQO1 expressing human A549 cells assessed as PAR formation at 6 uM in presence of 1,2-bis(2-aminophenoxy)ethane-N,N,N',N'-tetraacetic acid acetoxymethyl ester; type: functional, cell-based
Procedure, shortened: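 A549 cells pretreated with 5 μM BAPTA-AM or mock, then exposed to 6 μM drug for 10 min; lysates probed for PAR by Western blot.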

NCI-H596 [18] = assay: Reversal of PAR-polymer formation in NQO1 expressing human H596 cells at 10 uM in presence of 50 uM dicoumarol; type: functional, cell-based
NCI-H596 [19] = assay: Induction of DNA damage in NQO1 deficient human H596 cells at 10 uM after 2 hrs by alkaline comet tail assay; type: functional, cell-based; procedure, shortened: as §5
A549 [20] = assay: Reversal of induction of NAD+ depletion in NQO1 expressing human A549 cells at 6 uM in presence of 1,2-bis(2-aminophenoxy)ethane-N,N,N',N'-tetraacetic acid acetoxymethyl ester; type: functional, cell-based; procedure, shortened: as §6
A549 [21] = assay: Induction of NAD+ depletion in NQO1 expressing human A549 cells at 10 uM by luciferase based bioluminescence assay; type: functional, cell-based; procedure, shortened: as §2
NCI-H596 [22] = assay: Induction of oxidative stress in NQO1 expressing human H596 cells assessed as reactive oxygen species generation at 10 uM after 1 hr by flow cytometry; type: functional, cell-based
Procedure, shortened: (§7)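 Cells given 10 μM drug ± 50 μM DIC; ROS monitored over a time course by conversion of chloromethyl-dichlorodihydrofluorescein diacetate to fluorescent product, read by flow cytometry. 2 mM H2O2 or 10 μM antimycin A for 20 min as positive controls. Means ± SE, three experiments in duplicate.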

A549 [23] = assay: Reversal of induction of cell death in human A549 cells in presence of 3-aminobenzamide at 10 uM after 48 hrs by TUNEL assay; type: functional, cell-based
A549 [24] = assay: Reversal of PAR-polymer formation in NQO1 expressing human A549 cells at 10 uM in presence of 50 uM dicoumarol; type: functional, cell-based
NCI-H596 [25] = assay: Reversal of induction of nucleotide depletion in NQO1 expressing human H596 cells in presence of 3-aminobenzamide by luciferase based bioluminescence assay; type: functional, cell-based
Procedure, shortened: (§8)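 Cells pretreated 2 h ± 25 mM 3-AB, then drug ± 3-AB; harvested at set times. NAD+ as % treated/control; ATP by luciferase bioluminescence of whole-cell extracts. Means ± SE of three experiments.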

A549 [26] = assay: Reversal of induction of DNA damage in human A549 cells in presence of 3-aminobenzamide at 10 uM after 2 hrs; type: functional, cell-based
NCI-H596 [27] = assay: Reversal of induction of NAD+ depletion in NQO1 expressing human H596 cells at 10 uM in presence of 40 uM dicoumarol by luciferase based bioluminescence assay; type: functional, cell-based; procedure, shortened: as §2
A549 [28] = assay: Reversal of induction of nucleotide depletion in NQO1 expressing human A549 cells in presence of 3-aminobenzamide by luciferase based bioluminescence assay; type: functional, cell-based; procedure, shortened: as §8
A549 [29] = assay: Induction of DNA damage in NQO1 expressing human A549 cells at 10 uM after 2 hrs by alkaline comet tail assay; type: functional, cell-based; procedure, shortened: as §5
NCI-H596 [30] = assay: Induction of DNA damage in NQO1 expressing human H596 cells at 10 uM after 2 hrs by alkaline comet tail assay; type: functional, cell-based; procedure, shortened: as §5
A549 [31] = assay: Induction of ATP depletion in NQO1 expressing human A549 cells at 10 uM by luciferase based bioluminescence assay; type: functional, cell-based; procedure, shortened: as §4
NCI-H596 [32] = assay: Cytotoxicity against NQO1 expressing human H596 cells assessed as long term survival at =>5 uM for 2 hrs; type: functional, cell-based
Procedure, shortened: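 Isogenic H596 lines (retroviral NQO1 or empty vector, pooled, puromycin 1.0 μg/ml selected) in DMEM/10% FBS, 37°C, 5% CO2. Drug given 2 h, then removed; relative survival from DNA content after 7 days' growth. Confirmed by colony formation; means ± SE of three experiments in triplicate.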

A549 [33] = assay: Induction of oxidative stress in NQO1 expressing human A549 cells assessed as reactive oxygen species generation at 10 uM after 1 hr by flow cytometry; type: functional, cell-based; procedure, shortened: as §7
NCI-H596 [34] = assay: Reversal of PARP1 hyperactivation in NQO1 expressing human H596 cells assessed as PAR formation in presence of 3-aminobenzamide; type: functional, cell-based; procedure, shortened: as §1
A549 [35] = assay: Reversal of induction of ATP depletion in NQO1 expressing human A549 cells at 10 uM in presence of 40 uM dicoumarol by luciferase based bioluminescence assay; type: functional, cell-based; conditions: in the assay text read “50 uM dicoumarol” for “40 uM dicoumarol”; procedure, shortened: as §4

Q: With `CC1(C)CCC2=C(O1)c1ccccc1C(=O)C2=O` [LAPACHONE] as the molecule, how does the Activity (A549 [1]) read?
A: Active

Q: What about the Activity (A549 [2]) of the same molecule?
A: Active

Q: And the Activity (A549 [3])?
A: Active

Q: What about the CC50 [4] of the same molecule?
A: 4 µM

Q: What about the Activity (NCI-H596 [5]) of the same molecule?
A: Active

Q: And the Activity (NCI-H596 [6])?
A: Active

Q: And the Activity (NCI-H596 [7])?
A: inactive

Q: What about the Activity (NCI-H596 [8]) of the same molecule?
A: Active

Q: And the Activity (NCI-H596 [9])?
A: Active

Q: What about the Activity (NCI-H596 [10]) of the same molecule?
A: Active

Q: And the CC50 (A549 [11])?
A: 2.5 µM

Q: And the Activity (A549 [12])?
A: Active

Q: And the Activity (A549 [13])?
A: inactive

Q: And the Activity (NCI-H596 [14])?
A: inactive

Q: What about the Activity (A549 [15]) of the same molecule?
A: Active

Q: And the Activity (A549 [16])?
A: 43%

Q: And the Activity (A549 [17])?
A: Active

Q: What about the Activity (NCI-H596 [18]) of the same molecule?
A: Active

Q: What about the Activity (NCI-H596 [19]) of the same molecule?
A: inactive

Q: And the Activity (A549 [20])?
A: Active

Q: What about the Activity (A549 [21]) of the same molecule?
A: Active

Q: What about the Activity (NCI-H596 [22]) of the same molecule?
A: Active

Q: What about the Activity (A549 [23]) of the same molecule?
A: Active

Q: And the Activity (A549 [24])?
A: Active

Q: What about the Activity (NCI-H596 [25]) of the same molecule?
A: Active

Q: And the Activity (A549 [26])?
A: Active

Q: And the Activity (NCI-H596 [27])?
A: Active

Q: And the Activity (A549 [28])?
A: Active

Q: And the Activity (A549 [29])?
A: Active

Q: What about the Activity (NCI-H596 [30]) of the same molecule?
A: Active

Q: What about the Activity (A549 [31]) of the same molecule?
A: Active

Q: And the Activity (NCI-H596 [32])?
A: Active

Q: What about the Activity (A549 [33]) of the same molecule?
A: Active

Q: And the Activity (NCI-H596 [34])?
A: Active

Q: What about the Activity (A549 [35]) of the same molecule?
A: Active
